Reference: BindingDB's records for doi:10.1021/jm960325j (Universit&#224, 1996)

biological target: Translocator protein (Rattus norvegicus, UniProt P16257); assay: Binding affinity against peripheral benzodiazepine receptor( PBR).
Summary of the method: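 Rat cerebral cortex membranes washed repeatedly at 50000g in 50 mM phosphate pH 7.4, 2.3 mg tissue per sample. Filtration, scintillation counting. IC50 by log-probit analysis over six concentrations in duplicate, means of three experiments. Maximal concentration 1000 nM.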

Chain of Translocator protein (P16257 whole entry, looked up): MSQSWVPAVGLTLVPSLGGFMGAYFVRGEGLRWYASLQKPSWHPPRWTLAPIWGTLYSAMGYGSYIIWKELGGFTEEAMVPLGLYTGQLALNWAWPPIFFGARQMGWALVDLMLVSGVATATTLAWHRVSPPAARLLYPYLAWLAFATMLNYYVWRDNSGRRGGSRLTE

Row | IC50 | SMILES
1 | > 1000 nM | O=c1c2ccc[nH]c-2cn1-c1ccc(Cl)cc1 [6-(4-Chloro-phenyl)-6,7-dihydro-pyrrolo[3,4-b]pyridin-5-one]
2 | > 1000 nM | CCCCCCN(CCCCCC)C(=O)Cc1c2[nH]c3ccccc3cc-2c(=O)n1-c1ccc(Cl)cc1 [2-[2-(4-Chloro-phenyl)-1-oxo-2,3-dihydro-1H-pyrrolo[3,4-b]quinolin-3-yl]-N,N-dihexyl-acetamide]
3 | > 1000 nM | CCCN(CCC)C(=O)Cc1c2[nH]c3ccccc3cc-2c(=O)n1-c1ccc(Cl)cc1 [2-[2-(4-Chloro-phenyl)-1-oxo-2,3-dihydro-1H-pyrrolo[3,4-b]quinolin-3-yl]-N,N-dipropyl-acetamide]
4 | > 1000 nM | CCCN(CCC)C(=O)Cc1c2[nH]cccc-2c(=O)n1-c1ccc(Cl)cc1 [2-[6-(4-Chloro-phenyl)-5-oxo-6,7-dihydro-5H-pyrrolo[3,4-b]pyridin-7-yl]-N,N-dipropyl-acetamide]
